Experimental data published in publication PMC6226330 (ACS Infectious Diseases, 2018).
Where two headings read alike, the source gives them in different places.

Key:
S. aureus (Newman) [1] = assay: Rat triceps infection versus sterile inflammation model, PET/CT and ex vivo; type: in vivo; conditions: for PET signal at infection site versus sterile inflammation: [18F]FDG PET, 60–80 min postinjection, P = 0.2, n = 4; for infected triceps to inflamed triceps ratio: PET
Outline: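 Rats received live S. aureus Newman (50 μL) in the right triceps and heat-killed bacteria in BHI (50 μL) in the left. After 20–24 h, tracer was given IV and dynamic PET/CT run up to 120 min. Uptake was %ID/cc, with blood taken from the left ventricle (n = 7, mean ± SEM). Ex vivo gamma counting gave %ID/g (n = 6). Groups were compared by two-tailed Mann-Whitney U test.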

MSSA = assay: Bacterial burden ex vivo; type: in vivo, rat; conditions: four doses of 200 mg/kg subcutaneously over 20 h; untreated 8.4 ± 0.1
MRSA = assay: Bacterial burden ex vivo; type: in vivo, rat; conditions: four doses of 200 mg/kg subcutaneously over 20 h; untreated 9.0 ± 0.2
S. aureus [2] = assay: In vitro uptake of 2-[18F]F-PABA by S. aureus; type: cell-based
Outline: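 Cells were incubated with 10 kBq/mL 2-[18F]F-PABA at 37 °C with rapid agitation, with graded PABA concentrations for blocking. Cells were then pelleted, washed three times in PBS, and gamma-counted. At least six replicates were run per point. Data were expressed as percentage or normalized to total protein (Bradford).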

J774 murine macrophages = assay: In vitro uptake of 2-[18F]F-PABA by mammalian cells; type: cell-based
Outline: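 J774.1 murine macrophages were cultured in RPMI GlutaMAX with 10% heat-inactivated FBS at 37 °C, 5% CO2. Tracer accumulation was gamma-counted in parallel with bacterial strains. At least six replicates were run. Values were expressed as percentage or normalized to total protein (Bradford).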

S. aureus (Newman) [3] = assay: Mouse S. aureus thigh infection model, PET and ex vivo biodistribution; type: in vivo
S. aureus [4] = type: in vivo, rat; conditions: tracer containing 2 mg 19F-PABA, two hours after injection, ex vivo
Outline: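 Rats carried live S. aureus Newman in the right triceps and heat-killed bacteria in BHI in the left triceps (sterile inflammation). They received 29.6–37 MBq tracer spiked with 2 mg 19F-PABA via the tail vein. At 2 h animals were sacrificed. Organ radioactivity was gamma-counted and bacterial load determined by plating and CFU enumeration.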

MSSA and MRSA = type: in vivo, rat
Outline: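 Female Sprague-Dawley rats (10 weeks) received 50 μL S. aureus Newman (MSSA) in the right triceps and MRSA ATCC BAA1762 in the left triceps, each at 8 log10 CFU. Oxacillin began 2–4 h after infection: 4 subcutaneous 200 mg/kg doses over 20 h. Tracer was 22.2–44.4 MBq in saline by tail-vein catheter under anesthesia. PET/CT was done 2–4 h after the last dose.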

S. aureus [5] = assay: Compartment PK model of dynamic 2-[18F]F-PABA PET data; type: in vivo, rat; conditions: after 2 h, simulation with compartment PK model
Outline: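 Dynamic PET data came from blood and the infected right triceps of S. aureus-infected rats. Specific and nonspecific activities at the sites were then simulated.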

[6] = group not treated with oxacillin
[7] = oxacillin-treated, four doses of 200 mg/kg

For `OC[C@H]1OC(O)[C@H]([18F])[C@@H](O)[C@@H]1O` (stereo partly shown) [[^18F]FDG, [^18F]fluorodeoxyglucose, reference compound], the “PET signal at infection site versus sterile inflammation” value (S. aureus (Newman) [1]) was “not significantly different” and the “PET signal at infection site versus sterile inflammation” value (S. aureus (Newman) [1]; listed as [^18F]F-FDG) was “no difference”.

`Cc1onc(-c2ccccc2)c1C(=O)N[C@@H]1C(=O)N2[C@@H]1SC(C)(C)[C@@H]2C(=O)O` [oxacillin] was tested, and the “bacterial burden in right triceps (MSSA infection)” value (MSSA) was 6.4 ± 0.4 log10 CFU/g and the “bacterial burden in left triceps (MRSA infection)” value (MRSA) was 8.2 ± 0.3 log10 CFU/g.

With `Nc1ccc(C(=O)O)c([18F])c1` [2-[^18F]F-PABA, 2-[^18F]fluoro-p-aminobenzoic acid] the “accumulation in viable versus heat-killed bacteria” value (S. aureus [2]; S. aureus ATCC 29213) was “rapidly accumulated in viable cells but not in heat-killed bacteria”, the “accumulation in clinical strains” value (S. aureus [2]; four MSSA and six MRSA clinical strains) was “accumulates in all the clinical strains tested” and the “accumulation in mammalian cells” value (J774 murine macrophages) was “not in mammalian cells”. The “tracer level in infected versus uninfected thighs” value (S. aureus (Newman) [3]; mouse thigh infection) was “significantly higher levels of tracer were found in the infected thighs than in uninfected thighs”, the elimination (S. aureus (Newman) [3]; mouse, PET and ex vivo tissue analysis) was “rapidly eliminated mainly through renal clearance” and the “infected triceps to inflamed triceps ratio” value (S. aureus (Newman) [1]; 60 min) was 5.52. The “infected triceps to inflamed triceps ratio” value (S. aureus (Newman) [1]; 120 min) was 7.95, the “infected triceps to inflamed triceps ratio” value (S. aureus (Newman) [1]; after 10 min) was roughly 2 fold and the “signal in infected triceps compared to inflamed muscle” value (S. aureus (Newman) [1]; post-mortem ex vivo analysis, %ID/g) was 4.30 ± 0.82. For the same compound, the “ratio of 2-[18F]F-PABA in infected triceps compared to inflamed muscle” value (S. aureus [4]) was 9.38 ± 2.43, the “PET signal in left triceps (MRSA infection)” value (MSSA and MRSA; [6]) was 0.096 ± 0.039 %ID/cc and the “PET signal in right triceps (MSSA infection)” value (MSSA and MRSA; [6]) was 0.087 ± 0.041 %ID/cc. For the same compound, the “PET signal in left triceps (MRSA infection)” value (MSSA and MRSA; [7]) was 0.079 ± 0.036 %ID/cc, the “PET signal in right triceps (MSSA infection)” value (MSSA and MRSA; [7]) was 0.025 ± 0.015 %ID/cc and the “share of total activity at site of infection from specific accumulation” value (S. aureus [5]) was roughly 60%.
